In brackets after ≈: the same amount, converted by molar mass. Activity calls are given as the source filed them. The calls are words filed in the database; no cut-off is given here.
How the values were obtained:
[1] = tested on: Colletotrichum graminicola; assay: Fungicidal activity against tebuconazole-adapted wild type Colletotrichum graminicola CgM2 assessed as inhibition of radial growth rate at 23 degC in darkness; format: functional; conditions: for EC50: Colletotrichum graminicola, CgM2, read-out: ED50 (the source's name)
Summary of the method: (§1)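 Radial growth on solid complete medium, 23°C, darkness. Colony diameters were read at 3 and 6 days after inoculation and compared with drug-free control plates. Azoles and picoxystrobin were dissolved in 12% (wt/vol) Cremophor EL and tested at 0–2.5 μg/ml. Caspofungin, amphotericin B and nystatin were dissolved in water and tested from 0.00025 μg/ml; caspofungin plates used sucrose (10 mg/ml) in place of glucose.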

[2] = tested on: Colletotrichum graminicola; assay: Fungicidal activity against tebuconazole-nonadapted wild type Colletotrichum graminicola CgM2 assessed as inhibition of radial growth rate at 23 degC in darkness; format: functional; conditions: for EC50: Colletotrichum graminicola, CgM2, read-out: ED50 (the source's name); summary of the method: as §1
[3] = tested on: Colletotrichum graminicola; assay: Fungicidal activity against tebuconazole-adapted wild type Colletotrichum graminicola CgM2 infected in excised human skin assessed as inhibition of invasive colonized hyphal growth at epidermis at ED90 after 4 days by Uvitex-2B staining-based fluorescence microscopy; format: functional, organism-based
Summary of the method: (§2)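 Excised human skin from reduction mammoplasty, all pieces from one donor, cut to 20 mm discs. Each disc got 15–20 prick wounds and 100 μl of 10^6 conidia/ml. Discs sat in a Franz diffusion cell at 32°C over isotonic NaCl for up to 4 days. Drug was applied at ED50, ED90 or 2× ED90, three pieces per condition. Biopsies were cryosectioned and Uvitex 2B-stained; hyphal area per section was measured by fluorescence.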

[4] = tested on: Colletotrichum graminicola; assay: Fungicidal activity against tebuconazole-adapted wild type Colletotrichum graminicola CgM2 infected in excised human skin assessed as inhibition of invasive colonized hyphal growth at hypodermis at twofold ED90 after 4 days by Uvitex-2B staining-based fluorescence microscopy; format: functional, organism-based; summary of the method: as §2
[5] = tested on: Colletotrichum graminicola; assay: Fungicidal activity against tebuconazole-nonadapted wild type Colletotrichum graminicola CgM2 infected in excised human skin assessed as inhibition of invasive colonized hyphal growth at hypodermis at ED90 after 4 days by Uvitex-2B staining-based fluorescence microscopy; format: functional, organism-based; summary of the method: as §2
[6] = tested on: Colletotrichum graminicola; assay: Fungicidal activity against tebuconazole-adapted wild type Colletotrichum graminicola CgM2 infected in excised human skin assessed as inhibition of invasive colonized hyphal growth at dermis at ED50 after 4 days by Uvitex-2B staining-based fluorescence microscopy; format: functional, organism-based; summary of the method: as §2
[7] = tested on: Colletotrichum graminicola; assay: Fungicidal activity against tebuconazole-nonadapted wild type Colletotrichum graminicola CgM2 infected in excised human skin assessed as inhibition of invasive colonized hyphal growth at dermis at ED90 after 4 days by Uvitex-2B staining-based fluorescence microscopy; format: functional, organism-based; summary of the method: as §2
[8] = tested on: Colletotrichum graminicola; assay: Fungicidal activity against tebuconazole-nonadapted wild type Colletotrichum graminicola CgM2 infected in excised human skin assessed as inhibition of invasive colonized hyphal growth at epidermis at twofold ED90 after 4 days by Uvitex-2B staining-based fluorescence microscopy; format: functional, organism-based; summary of the method: as §2
[9] = tested on: Colletotrichum graminicola; assay: Fungicidal activity against tebuconazole-nonadapted wild type Colletotrichum graminicola CgM2 infected in excised human skin assessed as inhibition of invasive colonized hyphal growth at epidermis at ED50 after 4 days by Uvitex-2B staining-based fluorescence microscopy; format: functional, organism-based; summary of the method: as §2
[10] = tested on: Colletotrichum graminicola; assay: Fungicidal activity against tebuconazole-adapted wild type Colletotrichum graminicola CgM2 infected in excised human skin assessed as inhibition of invasive colonized hyphal growth at dermis at ED90 after 4 days by Uvitex-2B staining-based fluorescence microscopy; format: functional, organism-based; summary of the method: as §2
[11] = tested on: Colletotrichum graminicola; assay: Fungicidal activity against tebuconazole-nonadapted wild type Colletotrichum graminicola CgM2 infected in excised human skin assessed as inhibition of invasive colonized hyphal growth at hypodermis at ED50 after 4 days by Uvitex-2B staining-based fluorescence microscopy; format: functional, organism-based; summary of the method: as §2
[12] = tested on: Colletotrichum graminicola; assay: Fungicidal activity against tebuconazole-adapted wild type Colletotrichum graminicola CgM2 infected in excised human skin assessed as inhibition of invasive colonized hyphal growth at dermis at twofold ED90 after 4 days by Uvitex-2B staining-based fluorescence microscopy; format: functional, organism-based; summary of the method: as §2
[13] = tested on: Colletotrichum graminicola; assay: Fungicidal activity against tebuconazole-nonadapted wild type Colletotrichum graminicola CgM2 infected in excised human skin assessed as inhibition of invasive colonized hyphal growth at dermis at ED50 after 4 days by Uvitex-2B staining-based fluorescence microscopy; format: functional, organism-based; summary of the method: as §2
[14] = tested on: Colletotrichum graminicola; assay: Fungicidal activity against tebuconazole-adapted wild type Colletotrichum graminicola CgM2 infected in excised human skin assessed as inhibition of invasive colonized hyphal growth at epidermis at ED50 after 4 days by Uvitex-2B staining-based fluorescence microscopy; format: functional, organism-based; summary of the method: as §2
[15] = tested on: Colletotrichum graminicola; assay: Fungicidal activity against tebuconazole-nonadapted wild type Colletotrichum graminicola CgM2 infected in excised human skin assessed as inhibition of invasive colonized hyphal growth at epidermis at ED90 after 4 days by Uvitex-2B staining-based fluorescence microscopy; format: functional, organism-based; summary of the method: as §2
[16] = tested on: Colletotrichum graminicola; assay: Fungicidal activity against tebuconazole-adapted wild type Colletotrichum graminicola CgM2 infected in excised human skin assessed as inhibition of invasive colonized hyphal growth at hypodermis at ED50 after 4 days by Uvitex-2B staining-based fluorescence microscopy; format: functional, organism-based; summary of the method: as §2
[17] = tested on: Colletotrichum graminicola; assay: Fungicidal activity against tebuconazole-adapted wild type Colletotrichum graminicola CgM2 infected in excised human skin assessed as inhibition of invasive colonized hyphal growth at hypodermis at ED90 after 4 days by Uvitex-2B staining-based fluorescence microscopy; format: functional, organism-based; summary of the method: as §2
[18] = tested on: Colletotrichum graminicola; assay: Fungicidal activity against tebuconazole-nonadapted wild type Colletotrichum graminicola CgM2 infected in excised human skin assessed as inhibition of invasive colonized hyphal growth at dermis at twofold ED90 after 4 days by Uvitex-2B staining-based fluorescence microscopy; format: functional, organism-based; summary of the method: as §2
[19] = tested on: Colletotrichum graminicola; assay: Fungicidal activity against tebuconazole-adapted wild type Colletotrichum graminicola CgM2 infected in excised human skin assessed as inhibition of invasive colonized hyphal growth at epidermis at twofold ED90 after 4 days by Uvitex-2B staining-based fluorescence microscopy; format: functional, organism-based; summary of the method: as §2
[20] = tested on: Colletotrichum graminicola; assay: Fungicidal activity against tebuconazole-nonadapted wild type Colletotrichum graminicola CgM2 infected in excised human skin assessed as inhibition of invasive colonized hyphal growth at hypodermis at twofold ED90 after 4 days by Uvitex-2B staining-based fluorescence microscopy; format: functional, organism-based; summary of the method: as §2
[21] = tested on: Colletotrichum graminicola; assay: Ratio of ED50 for tebuconazole-adapted wild type Colletotrichum graminicola CgM2 to ED50 for tebuconazole-nonadapted wild type Colletotrichum graminicola CgM2; format: functional
Summary of the method: (§3)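 Values came from logit transformation and linear regression, with confidence intervals at α = 0.05. Ratios compare tebuconazole-adapted with nonadapted CgM2.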

[22] = tested on: Colletotrichum graminicola; assay: Ratio of ED90 for tebuconazole-adapted wild type Colletotrichum graminicola CgM2 to ED90 for tebuconazole-nonadapted wild type Colletotrichum graminicola CgM2; format: functional; summary of the method: as §3
[23] = tested on: Colletotrichum graminicola; assay: Fungicidal activity against compound-nonadapted wild type Colletotrichum graminicola CgM2 assessed as inhibition of radial growth rate at 30 ppm at 23 degC in darkness after 7 days; format: functional, organism-based
Summary of the method: (§4)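 Isolate CgM2: 1 × 10^6 conidia grown in 50 ml liquid complete medium (CM), 7 days in darkness at 23°C. Adapted lines were passed through tebuconazole at 1, 5 and 20 μg/ml, then kept on CM plates containing 5 and 8 μg/ml (4 weeks each) and finally 30 μg/ml. Radial growth on CM plates was compared with that of the nonadapted strain.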

[24] = tested on: Colletotrichum graminicola; assay: Fungicidal activity against compound-adapted wild type Colletotrichum graminicola CgM2 assessed as inhibition of radial growth rate at 30 ppm at 23 degC in darkness after 7 days; format: functional, organism-based; summary of the method: as §4

Compound | ED90 [1] [µg/mL] | EC50 [1] [µg/mL] | ED90 [2] [µg/mL] | EC50 [2] [µg/mL] | other results
CCC(C)(C)c1ccc(CC(C)CN2C[C@@H](C)O[C@@H](C)C2)cc1 (stereo partly specified) [AMOROLFINE] | 0.36 (≈ 1.13 µM) | 0.023 (≈ 0.0724 µM) | 0.347 (≈ 1.09 µM) | 0.03 (≈ 0.0945 µM) | –
C[C@@H]1[C@H](O)[C@@H](C)/C=C/C=C/C=C/C=C/C=C/C=C/C=C/[C@H](O[C@@H]2O[C@H](C)[C@@H](O)[C@H](N)[C@@H]2O)C[C@@H]2O[C@](O)(C[C@@H](O)C[C@@H](O)[C@H](O)CC[C@@H](O)C[C@@H](O)CC(=O)O[C@H]1C)C[C@H](O)[C@H]2C(=O)O [AMPHOTERICIN B] | 0.873 (≈ 0.945 µM) | 0.007 (≈ 0.00758 µM) | 2.147 (≈ 2.32 µM) | 0.03 (≈ 0.0325 µM) | –
c1ccc(-c2ccc(C(c3ccccc3)n3ccnc3)cc2)cc1 (stereo unspecified) [BIFONAZOLE] | 4.892 (≈ 15.8 µM) | 0.33 (≈ 1.06 µM) | 1.958 (≈ 6.31 µM) | 0.148 (≈ 0.477 µM) | Activity [3]: inactive; Activity [4]: inactive; Activity [5]: Active; Activity [6]: inactive; Activity [7]: Active; Activity [8]: Active; Activity [9]: Active; Activity [10]: inactive; Activity [11]: Active; Activity [12]: inactive; Activity [13]: Active; Activity [14]: inactive; Activity [15]: Active; Activity [16]: inactive; Activity [17]: inactive; Activity [18]: Active; Activity [19]: inactive; Activity [20]: Active
Cc1cc(C2CCCCC2)n(O)c(=O)c1.NCCO [CICLOPIROX OLAMINE] | 54.616 | 3.67 | 64.842 | 9.83 | –
Clc1ccccc1C(c1ccccc1)(c1ccccc1)n1ccnc1 [CLOTRIMAZOLE] | 6.485 (≈ 18.8 µM) | 0.145 (≈ 0.42 µM) | 2.44 (≈ 7.08 µM) | 0.128 (≈ 0.371 µM) | –
COC1=CC(=O)C[C@@H](C)[C@]12Oc1c(Cl)c(OC)cc(OC)c1C2=O [GRISEOFULVIN] | 5.839 (≈ 16.6 µM) | 0.051 (≈ 0.145 µM) | 5.503 (≈ 15.6 µM) | 0.607 (≈ 1.72 µM) | –
CCC(C)n1ncn(-c2ccc(N3CCN(c4ccc(OCC5COC(Cn6cncn6)(c6ccc(Cl)cc6Cl)O5)cc4)CC3)cc2)c1=O (stereo unspecified) [ITRACONAZOLE] | 8.848 (≈ 12.5 µM) | 0.014 (≈ 0.0198 µM) | 1.351 (≈ 1.91 µM) | 0.007 (≈ 0.00992 µM) | –
CC(=O)N1CCN(c2ccc(OCC3COC(Cn4ccnc4)(c4ccc(Cl)cc4Cl)O3)cc2)CC1 (stereo unspecified) [KETOCONAZOLE] | 12.419 (≈ 23.4 µM) | 0.552 (≈ 1.04 µM) | 1.492 (≈ 2.81 µM) | 0.115 (≈ 0.216 µM) | –
Clc1ccc(COC(Cn2ccnc2)c2ccc(Cl)cc2Cl)c(Cl)c1 (stereo unspecified) [MICONAZOLE] | 4.386 (≈ 10.5 µM) | 0.048 (≈ 0.115 µM) | 1.327 (≈ 3.19 µM) | 0.028 (≈ 0.0673 µM) | –
CO/C=C(/C(=O)OC)c1ccccc1COc1cccc(C(F)(F)F)n1 [PICOXYSTROBIN] | 1.041 (≈ 2.83 µM) | 0.026 (≈ 0.0708 µM) | 0.148 (≈ 0.403 µM) | 0.006 (≈ 0.0163 µM) | fold change (FC) [21]: 4; fold change (FC) [22]: 7
CCCN(CCOc1c(Cl)cc(Cl)cc1Cl)C(=O)n1ccnc1 [PROCHLORAZ] | 0.72 (≈ 1.91 µM) | 0.011 (≈ 0.0292 µM) | 0.087 (≈ 0.231 µM) | 0.004 (≈ 0.0106 µM) | fold change (FC) [21]: 2.75; fold change (FC) [22]: 8
CC(C)(C)C(O)(CCc1ccc(Cl)cc1)Cn1cncn1 (stereo unspecified) [TEBUCONAZOLE] | 13.534 (≈ 44 µM) | 0.423 (≈ 1.37 µM) | 0.504 (≈ 1.64 µM) | 0.059 (≈ 0.192 µM) | fold change (FC) [21]: 7; Activity [23]: Active; Activity [24]: inactive; fold change (FC) [22]: 27
Cc1cccc(N(C)C(=S)Oc2ccc3ccccc3c2)c1 [TOLNAFTATE] | 98.71 (≈ 321 µM) | 0.537 (≈ 1.75 µM) | 104.107 (≈ 339 µM) | 0.582 (≈ 1.89 µM) | –
C[C@@H](c1ncncc1F)[C@](O)(Cn1cncn1)c1ccc(F)cc1F [VORICONAZOLE] | 1.328 (≈ 3.8 µM) | 0.045 (≈ 0.129 µM) | 0.228 (≈ 0.653 µM) | 0.018 (≈ 0.0515 µM) | –
NYSTATIN | 0.896 | – | 2.41 | – | ED50 [1]: 0.023 µg/mL; ED50 [2]: 0.03 µg/mL

From ChEMBL document CHEMBL1153830, “Treatment of a clinically relevant plant-pathogenic fungus with an agricultural azole causes cross-resistance to medical azoles and potentiates caspofungin efficacy” (2007)
